The values that follow come from paper PMC3788622 (Journal of Medicinal Chemistry, 2013).

The subject of data set [1] is male C57BL/6J mice. Briefly: Histopathology after single subcutaneous injection. It counts as in vivo, mouse. In short, it runs like this:
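After the single sc dose (1, 3 or 10 mg/kg, 25% DMSO/saline, 9-day observation), two representative mice per group were fixed in 10% formalin. A veterinary pathologist examined cecum, duodenum, heart, ileum, kidney, liver, lung, pancreas, spleen and stomach, blinded to animal identity.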

Data set [2] has as its system male C57BL/6J mice. Briefly: Serum markers of liver and kidney damage after single subcutaneous injection. The settings on record: single sc dose 1, 3, 10 mg/kg; dose stated in the value. Format: in vivo, mouse. In short, it runs like this:
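All mice from the single sc dose groups (1, 3, 10 mg/kg in 25% DMSO/saline, n = 4, 9-day observation) were bled retro-orbitally. Serum was obtained by centrifugation at 6000 rpm for 5 min. ALT, AST, total bilirubin, BUN and creatinine were measured externally, blinded to animal identity.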

In data set [3] the test system is male C57BL/6J mice. Briefly: Escalating single dose subcutaneous injections: animal weight and behavior. The settings on record: single sc injection at 1, 3, and 10 mg/kg, observed 9 days. It counts as in vivo, mouse. In short, it runs like this:
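Male C57BL/6J mice, 8 weeks old, were acclimatised 3 days after arrival. Groups of four received one sc dose of 1, 3 or 10 mg/kg in up to 200 μL 25% DMSO/saline. Doses were set by UV/vis using ε 69 500 M–1·cm–1 near 315 nm. Mice were weighed daily for 9 days, then sacrificed. Humane end point was visible duress or weight loss over 15% of starting weight.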

For data set [4], the system named is male C57BL/6J mice. Briefly: Histopathology after multiple subcutaneous injections. It counts as in vivo, mouse. The following applies: 1 mg/kg sc every 3 days, three injections.
The subject of a further data set is LNCaP xenografts. The settings on record: immunocompromised mice, three sc injections at 1 mg/kg; cited from earlier work.
For data set [5], the system named is male C57BL/6J mice. Briefly: Serum markers of liver and kidney damage after multiple subcutaneous injections. It counts as in vivo, mouse. The settings on record: 1 mg/kg sc every 3 days, three injections. Summed up: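 Male C57BL/6J mice, 8 weeks old, were dosed in groups of three with 1 mg/kg sc every 3 days for three injections and sacrificed 2 days after the last. Weight was recorded on injection days and at the end point. Retro-orbital blood was spun at 6000 rpm for 5 min. Serum ALT, AST, total bilirubin, BUN and creatinine were assayed blinded.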

The subject of data set [6] is p53. The experiment in a line: p53 protein ELISA. Format: cell-based. The settings on record: LNCaP cells, 10 μM, 72 h. Summed up:
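LNCaP cells were treated with 10 μM test compound for 72 h. Controls were DMSO vehicle and 1 μM doxorubicin for 24 h. RPB1 was measured with an RPB1-specific ELISA kit and total p53 with a pan-p53 ELISA kit, each following the kit instructions, in biological triplicates.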

Data set [7] has as its system p53. The following applies: cited from earlier work.

Structures are written as SMILES. “Also recorded” adds a separate entry of the source.

With `CN(CCCNC(=O)c1cccc(C(=O)O)c1)CCCNC(=O)c1cc(NC(=O)c2cc(NC(=O)c3cc(NC(=O)c4nc(NC(=O)[C@H](N)CCNC(=O)c5cc(NC(=O)c6cc(NC(=O)c7cc(NC(=O)c8nccn8C)cn7C)cn6C)cn5C)cn4C)cn3C)cn2C)cn1C` [Polyamide 1, ImPyPyPy-2-(R)^H2Nγ-ImPyPyPy∼NHMe∼IPA], the “Liver lesions by histopathology (in words)” value with male C57BL/6J mice [1] (single sc dose 3 mg/kg) was “Mild hepatocellular necrosis and apoptosis”; with male C57BL/6J mice [1] (single sc dose 10 mg/kg) it was “Mild hepatocellular necrosis and apoptosis”; in the data set with male C57BL/6J mice [4], “mild multifocal hepatocellular necrosis and apoptosis”. For the same compound, the “Kidney lesions by histopathology (in words)” value in the data set with male C57BL/6J mice [1] (single sc dose 10 mg/kg) was “Milder tubular regeneration and karyomegaly”; with male C57BL/6J mice [4], “mild variable tubular attenuation, karyomegaly, and epithelial necrosis and apoptosis”. Also, the “Elevation of serum markers of liver and kidney damage (in words)” value with male C57BL/6J mice [2] was “significant elevation of AST, ALT, and total bilirubin at 10 mg/kg; also recorded: moderate elevation of ALT at 3 mg/kg; also recorded: Elevation of creatinine and blood urea nitrogen (BUN) was not observed for any dose level”. In addition, the Weight loss entry in the data set with male C57BL/6J mice [3] is on record as “significant weight loss only at 10 mg/kg”. For the same compound, in the data set with LNCaP xenografts, the “Growth of LNCaP xenografts” value is given as “suppress the growth of LNCaP xenografts”. Further, the “Alteration of liver and kidney serum markers (in words)” value in the data set with male C57BL/6J mice [5] was “elevated AST and ALT”. For the same compound, the “Cellular level of p53 protein” value with p53 [6] is given as “increases”. For the same compound, the “Effect on cellular p53 protein” value with p53 [7] is reported as “increase cellular p53 protein”.
